Reference: ChEMBL document CHEMBL2380254, “Optimization of tocotrienols as antiproliferative and antimigratory leads” (Eur J Med Chem, 2013)

Tests used:
Assay type in all cases: functional
Malme-3M = experiment: Growth inhibition of human MALME-3M cells after 48 hrs by sulforhodamine B assay
Procedure, shortened: (§1)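 NCI-60 panel cells grown in RPMI 1640 with 5% FBS and 2 mM L-glutamine, seeded at 5000–40,000 cells/well and preincubated 24 h. Five 10-fold dilutions (0.001–100 µM) from DMSO stocks were added for 48 h at 37 °C. Adherent cells were fixed with cold TCA (10% final) for 60 min at 4 °C, stained with 0.4% SRB, and read at 515 nm. GI50 was set where 100×(T−T0)/(C−T0)=50.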

LOX IMVI = experiment: Growth inhibition of human LOXIMVI cells assessed as cell growth at 10 uM after 48 hrs by sulforhodamine B assay; settings: read-out: Activity
Procedure, shortened: (§2)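 NCI-60 single-dose screen at 10 µM: cells in RPMI 1640 with 5% FBS, preincubated 24 h, then exposed 48 h at 37 °C. TCA fixation (16% final for suspension cells), SRB staining, absorbance 515 nm. Percent growth relative to time-zero and untreated control plates; negative values indicate cell kill.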

HOP-62 = experiment: Growth inhibition of human HOP62 cells assessed as cell growth at 10 uM after 48 hrs by sulforhodamine B assay; settings: HOP-62, 48 h, read-out: Activity; procedure, shortened: as §2
BT-549 = experiment: Growth inhibition of human BT549 cells assessed as cell growth at 10 uM after 48 hrs by sulforhodamine B assay; settings: BT-549, 48 h, read-out: Activity; procedure, shortened: as §2
SNB-19 = experiment: Growth inhibition of human SNB19 cells after 48 hrs by sulforhodamine B assay; settings: SNB-19, 48 h
Procedure, shortened: (§3)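 NCI-60 five-dose screen. Cells were grown in RPMI 1640 with 5% FBS and 2 mM L-glutamine, plated at 5000–40,000 cells/well and incubated 24 h before dosing, with T0 plates TCA-fixed. DMSO stocks were diluted to doses of […] and exposed 48 h at 37 °C, 5% CO2. Cells were fixed with cold TCA (final 10%, 60 min, 4 °C), stained with 0.4% SRB in 1% acetic acid for 10 min, solubilized in 10 mM trizma base and read at 515 nm. GI50 is where 100×(T−T0)/(C−T0)=50.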

MOLT-4 [1] = experiment: Growth inhibition of human MOLT4 cells assessed as cell growth at 10 uM after 48 hrs by sulforhodamine B assay; settings: MOLT-4, 48 h, read-out: Activity
Procedure, shortened: (§4)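 Single 10 µM dose applied to suspension cells in RPMI 1640 with 5% FBS and 2 mM L-glutamine for 48 h at 37 °C. Settled cells were fixed with 80% TCA (16% final), stained with SRB, and read at 515 nm. Percent growth was calculated against time-zero and untreated control optical densities.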

CAKI-1 = experiment: Growth inhibition of human CAKI-1 cells after 48 hrs by sulforhodamine B assay; settings: CAKI-1, 48 h
Procedure, shortened: (§5)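 NCI-60 screen: cells in RPMI 1640 with 5% FBS and 2 mM glutamine, 5000–40,000 cells/well, preincubated 24 h. Five concentrations (10-fold dilutions; 100 to 0.001 µM) applied for 48 h at 37 °C. TCA fixation, SRB stain, absorbance at 515 nm. Time-zero plates included; GI50 where 100×(T−T0)/(C−T0)=50.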

SN12C = experiment: Growth inhibition of human SN12C cells after 48 hrs by sulforhodamine B assay; procedure, shortened: as §3
UACC-62 = experiment: Growth inhibition of human UACC62 cells after 48 hrs by sulforhodamine B assay; settings: UACC-62, 48 h; procedure, shortened: as §3
MOLT-4 [2] = experiment: Growth inhibition of human MOLT4 cells after 48 hrs by sulforhodamine B assay; settings: MOLT-4, 48 h
Procedure, shortened: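 NCI-60 suspension lines in RPMI 1640 with 5% FBS and 2 mM L-glutamine, preincubated 24 h. A five-concentration 10-fold series (0.001–100 µM) was given for 48 h at 37 °C. Settled cells were fixed with 80% TCA (16% final), stained with SRB, and read at 515 nm. GI50 was taken where 100×(T−T0)/(C−T0)=50, with T0 plates fixed at drug addition.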

SR = experiment: Growth inhibition of human SR cells after 48 hrs by sulforhodamine B assay
Procedure, shortened: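 Suspension leukemia line in RPMI 1640 with 5% FBS and 2 mM L-glutamine, NCI-60 five-dose format ([…]), 48 h at 37 °C. Settled cells were fixed with 80% TCA (final 16%), stained with SRB and read at 515 nm. GI50 is where 100×(T−T0)/(C−T0)=50, with T0 measured at dosing.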

NCI-H322M = experiment: Growth inhibition of human NCI-H322M cells assessed as cell growth at 10 uM after 48 hrs by sulforhodamine B assay; settings: read-out: Activity
Procedure, shortened: (§6)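 Single-dose NCI-60 screen: adherent cells in RPMI 1640 with 5% FBS were exposed to 10 µM for 48 h at 37 °C after a 24 h preincubation. They were fixed in situ with cold TCA (10% final), stained with 0.4% SRB in 1% acetic acid, solubilized in 10 mM Tris base, and read at 515 nm. Percent growth was taken relative to time-zero and control plates.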

A549 = experiment: Growth inhibition of human A549/ATCC cells after 48 hrs by sulforhodamine B assay; settings: A549, 48 h; procedure, shortened: as §5
NCI-H23 = experiment: Growth inhibition of human NCI-H23 cells after 48 hrs by sulforhodamine B assay; settings: NCI-H23, 48 h; procedure, shortened: as §1
UO-31 = experiment: Growth inhibition of human UO31 cells after 48 hrs by sulforhodamine B assay; settings: UO-31, 48 h; procedure, shortened: as §3
UACC-257 = experiment: Growth inhibition of human UACC257 cells after 48 hrs by sulforhodamine B assay; settings: UACC-257, 48 h; procedure, shortened: as §3
OVCAR-8 = experiment: Growth inhibition of human OVCAR8 cells assessed as cell growth at 10 uM after 48 hrs by sulforhodamine B assay; settings: OVCAR-8, 48 h, read-out: Activity; procedure, shortened: as §6
SK-MEL-2 = experiment: Growth inhibition of human SK-MEL-2 cells assessed as cell growth at 10 uM after 48 hrs by sulforhodamine B assay; settings: SK-MEL-2, 48 h, read-out: Activity; procedure, shortened: as §6
KM12 = experiment: Growth inhibition of human KM12 cells after 48 hrs by sulforhodamine B assay; settings: KM12, 48 h; procedure, shortened: as §5
HCT-15 = experiment: Growth inhibition of human HCT15 cells assessed as cell growth at 10 uM after 48 hrs by sulforhodamine B assay; settings: HCT-15, 48 h, read-out: Activity; procedure, shortened: as §2
IGROV-1 = experiment: Growth inhibition of human IGROV1 cells after 48 hrs by sulforhodamine B assay; settings: IGROV-1, 48 h; procedure, shortened: as §5
NCI-H522 = experiment: Growth inhibition of human NCI-H522 cells assessed as cell growth at 10 uM after 48 hrs by sulforhodamine B assay; settings: NCI-H522, 48 h, read-out: Activity; procedure, shortened: as §6
[3] = Growth inhibition of human NCI-ADR-RES cells after 48 hrs by sulforhodamine B assay; procedure, shortened: as §1
RPMI-8226 = experiment: Growth inhibition of human RPMI8226 cells assessed as cell growth at 10 uM after 48 hrs by sulforhodamine B assay; settings: RPMI-8226, 48 h, read-out: Activity; procedure, shortened: as §4

## CC(C)=CCC/C(C)=C/CC/C(C)=C/CC[C@]1(C)CCc2c3c(cc(C)c2O1)OCN(CCc1ccc(O)cc1)C3
Malme-3M
  GI50: 7.06 µM
LOX IMVI
  growth at 10 µM: -93%
HOP-62
  growth at 10 µM: -31.3%
BT-549
  growth at 10 µM: 105%
SNB-19
  GI50: 5.89 µM
MOLT-4 [1]
  growth at 10 µM: -3.07%
CAKI-1
  GI50: 5.31 µM
SN12C
  GI50: 4.9 µM
UACC-62
  GI50: 6.01 µM
MOLT-4 [2]
  GI50: 2.42 µM
SR
  GI50: 1.37 µM
NCI-H322M
  growth at 10 µM: 29.7%
A549
  GI50: 6.09 µM
NCI-H23
  GI50: 6.82 µM
UO-31
  GI50: 4.42 µM
UACC-257
  GI50: 7.33 µM
OVCAR-8
  growth at 10 µM: -74.3%
SK-MEL-2
  growth at 10 µM: 116%
KM12
  GI50: 1.6 µM
HCT-15
  growth at 10 µM: 80.4%
IGROV-1
  GI50: 4.34 µM
NCI-H522
  growth at 10 µM: -50.5%
[3]
  GI50: 5.93 µM

## CC(C)=CCC/C(C)=C/CC/C(C)=C/CC[C@]1(C)CCc2c3c(cc(C)c2O1)OCN(CCCCO)C3
Malme-3M
  GI50: 22.4 µM
LOX IMVI
  growth at 10 µM: 100%
HOP-62
  growth at 10 µM: -84.5%
BT-549
  growth at 10 µM: 88.2%
SNB-19
  GI50: 16 µM
MOLT-4 [1]
  growth at 10 µM: -35.3%
CAKI-1
  GI50: 15.2 µM
SN12C
  GI50: 16.3 µM
UACC-62
  GI50: 17.5 µM
MOLT-4 [2]
  GI50: 16.2 µM
SR
  GI50: 7.26 µM
NCI-H322M
  growth at 10 µM: 48.5%
A549
  GI50: 15.5 µM
NCI-H23
  GI50: 17.5 µM
UO-31
  GI50: 12.2 µM
UACC-257
  GI50: 11.4 µM
OVCAR-8
  growth at 10 µM: -13.3%
KM12
  GI50: 11.9 µM
HCT-15
  growth at 10 µM: -53.9%
IGROV-1
  GI50: 14.8 µM
NCI-H522
  growth at 10 µM: 48.5%
RPMI-8226
  growth at 10 µM: 79.2%
[3]
  GI50: 16.8 µM

## CC(C)=CCC/C(C)=C/CC/C(C)=C/CC[C@]1(C)CCc2c3c(cc(C)c2O1)OCN(CCCCCCCCO)C3
Malme-3M
  GI50: 7.15 µM
LOX IMVI
  growth at 10 µM: -86.9%
HOP-62
  growth at 10 µM: -99%
SNB-19
  GI50: 1.36 µM
MOLT-4 [1]
  growth at 10 µM: -58.6%
CAKI-1
  GI50: 4.07 µM
SN12C
  GI50: 1.54 µM
UACC-62
  GI50: 4.79 µM
MOLT-4 [2]
  GI50: 0.996 µM
SR
  GI50: 0.785 µM
NCI-H322M
  growth at 10 µM: -76.3%
A549
  GI50: 0.616 µM
NCI-H23
  GI50: 4.4 µM
UO-31
  GI50: 3.46 µM
UACC-257
  GI50: 0.656 µM
OVCAR-8
  growth at 10 µM: -51.9%
SK-MEL-2
  growth at 10 µM: -52%
KM12
  GI50: 0.784 µM
HCT-15
  growth at 10 µM: -10.9%
IGROV-1
  GI50: 1.34 µM
NCI-H522
  growth at 10 µM: -81.6%
RPMI-8226
  growth at 10 µM: -23.2%
[3]
  GI50: 3.37 µM

## CC(C)=CCC/C(C)=C/CC/C(C)=C/CC[C@]1(C)CCc2c3c(cc(C)c2O1)OCN(C1CCN(Cc2ccccc2)CC1)C3
Malme-3M
  GI50: 2.13 µM
LOX IMVI
  growth at 10 µM: -47.4%
HOP-62
  growth at 10 µM: 111%
BT-549
  growth at 10 µM: 109%
SNB-19
  GI50: 1.61 µM
CAKI-1
  GI50: 1.6 µM
SN12C
  GI50: 1.46 µM
UACC-62
  GI50: 1.48 µM
MOLT-4 [2]
  GI50: 0.237 µM
SR
  GI50: 0.217 µM
NCI-H322M
  growth at 10 µM: 19%
A549
  GI50: 1.57 µM
NCI-H23
  GI50: 1.51 µM
UO-31
  GI50: 1.51 µM
UACC-257
  GI50: 2.24 µM
OVCAR-8
  growth at 10 µM: -85.8%
SK-MEL-2
  growth at 10 µM: 109%
KM12
  GI50: 0.699 µM
HCT-15
  growth at 10 µM: 86.4%
IGROV-1
  GI50: 1.56 µM
NCI-H522
  growth at 10 µM: -24.9%
RPMI-8226
  growth at 10 µM: 14.6%
[3]
  GI50: 2.56 µM

## CC(C)=CCC/C(C)=C/CC/C(C)=C/CC[C@]1(C)CCc2c3c(c(C)c(C)c2O1)OCN(CCCCO)C3
Malme-3M
  GI50: > 10 µM
LOX IMVI
  growth at 10 µM: -90.5%
HOP-62
  growth at 10 µM: 75%
BT-549
  growth at 10 µM: 104%
SNB-19
  GI50: 3.03 µM
MOLT-4 [1]
  growth at 10 µM: 35.8%
CAKI-1
  GI50: > 10 µM
SN12C
  GI50: 7.98 µM
UACC-62
  GI50: > 10 µM
MOLT-4 [2]
  GI50: 3.46 µM
SR
  GI50: 2.47 µM
NCI-H322M
  growth at 10 µM: 84.8%
A549
  GI50: 3.3 µM
NCI-H23
  GI50: > 10 µM
UO-31
  GI50: 8.83 µM
UACC-257
  GI50: 1.73 µM
OVCAR-8
  growth at 10 µM: 87.3%
SK-MEL-2
  growth at 10 µM: 95.8%
KM12
  GI50: 1.94 µM
IGROV-1
  GI50: 6.53 µM
NCI-H522
  growth at 10 µM: 86.7%
RPMI-8226
  growth at 10 µM: 91.9%
[3]
  GI50: > 10 µM
